This passage reports Adhesion results from ChEMBL document CHEMBL1134773, “Design and synthesis of potent and selective alpha(4)beta(7) integrin antagonists” (J Med Chem, 2001).

The first test deals with T1, Integrin alpha-4/beta-7 (Homo sapiens) (UniProt P13612+P26010). The test can be described thus: Ability to inhibit adhesion of alpha4-beta7 integrin expressing 38-beta7 lymphoma cells to chinese hamster ovary (CHO) cells stably transfected with MAdCAM-1. The format is cell-based. The procedure, abridged: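 38-β7 lymphoma cells (α4β7+) labelled 30 min at 37 °C with 12 μg/mL H33342, then 8×10^5/mL in buffer with 1.0 mM Ca2+/Mg2+. Preincubated 10 min at 37 °C with peptide at 1 mg/mL final. Allowed to adhere 30 min at 37 °C to confluent MAdCAM-1-transfected CHO monolayers (seeded 24 h before). Nonadherent cells removed by inverse centrifugation. Result given as % of medium control, mean of two experiments.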
The molecule `NC(=O)C[C@@H]1NC(=O)CNC(=O)[C@@H](Cc2ccccc2)NC(=O)[C@@H](Cc2c[nH]cn2)NC(=O)[C@@H](CCC(=O)O)NC1=O` displayed an Adhesion of 100%.
Molecule `CC[C@H](C)[C@@H]1NC(=O)[C@@H](C)NC(=O)[C@H]2CCCN2C(=O)[C@@H](C)NC(=O)[C@H]([C@@H](C)O)NC(=O)[C@@H](CC(=O)O)NC1=O` displayed an Adhesion of 64%.
Same read-out and setting: the result for `CC(C)C[C@@H]1NC(=O)C(C2CCCCC2)NC(=O)[C@H]2CCCN2C(=O)[C@@H](CC(=O)O)NC(=O)[C@H]([C@@H](C)O)NC(=O)[C@@H](CC(=O)O)NC1=O` (stereo partly specified) reads 58%; that for `CC(C)C[C@@H]1NC(=O)[C@@H](CC(=O)O)NC(=O)[C@H]2CCCN2C(=O)[C@@H](Cc2c[nH]c3ccccc23)NC(=O)[C@H]([C@@H](C)O)NC(=O)[C@@H](CC(=O)O)NC1=O`, 87%.
Still for that read-out and setting: the result for `CC(C)C[C@@H]1NC(=O)[C@@H](Cc2ccccc2)NC(=O)[C@@H](Cc2ccccc2)NC(=O)[C@@H](CC(=O)O)NC(=O)[C@H]([C@@H](C)O)NC(=O)[C@@H](CC(=O)O)NC1=O` reads 56%; that for `CSCC[C@H]1NC(=O)[C@H]([C@@H](C)O)NC(=O)[C@@H](CC(=O)O)NC(=O)[C@H](CC(C)C)NC(=O)[C@@H](CC(=O)O)NC(=O)[C@H]2CCCN2C1=O`, 83%.
Same read-out and setting: the result for `CC(C)C[C@@H]1NC(=O)[C@@H](C)NC(=O)[C@H]2CCCN2C(=O)[C@@H](CC(=O)O)NC(=O)[C@H](C(C)C)NC(=O)[C@@H](CC(=O)O)NC1=O` reads 40%; that for `CC(C)C[C@@H]1NC(=O)[C@@H](C)NC(=O)[C@H](C)NC(=O)[C@H]2CCCN2C(=O)[C@H]([C@@H](C)O)NC(=O)[C@@H](CC(=O)O)NC1=O`, 111%; that for `CC(C)C[C@@H]1NC(=O)[C@@H](CC(=O)O)NC(=O)[C@@H](CC(=O)O)NC(=O)[C@@H](C)NC(=O)[C@H]([C@@H](C)O)NC(=O)[C@@H](CC(=O)O)NC1=O`, 99%.
Regarding `CC(C)C[C@@H]1NC(=O)[C@H](C)NC(=O)[C@@H](C)NC(=O)[C@@H]([C@@H](C)O)NC(=O)[C@@H](CC(=O)O)NC1=O`, the Adhesion was 85%.
Molecule `CC(C)C[C@@H]1NC(=O)[C@@H](CC(=O)O)NC(=O)[C@H]2CCCN2C(=O)[C@@H](C)NC(=O)[C@H]([C@@H](C)O)NC(=O)[C@@H](CC(=O)O)NC1=O` showed an Adhesion of 115%.
Same read-out and setting: the result for `CC[C@H](C)[C@H]1NC(=O)[C@H](C)NC(=O)[C@@H](C)NC(=O)[C@H]([C@@H](C)O)NC(=O)[C@@H](CC(=O)O)NC1=O` (stereo in doubt; P1) reads 100%; that for `CC(C)C[C@@H]1NC(=O)[C@@H](C)NC(=O)[C@H](C)NC(=O)[C@@H](C)NC(=O)[C@H]([C@@H](C)O)NC(=O)[C@@H](CC(=O)O)NC1=O`, 85%; that for `CC(C)C[C@@H]1NC(=O)[C@@H]([C@@H](C)O)NC(=O)[C@H]2CCCN2C(=O)[C@@H](C)NC(=O)[C@H]([C@@H](C)O)NC(=O)[C@@H](CC(=O)O)NC1=O`, 49%.
For `C[C@H]1NC(=O)[C@H]2CCCN2C(=O)[C@@H](C)NC(=O)[C@H]([C@@H](C)O)NC(=O)[C@@H](CC(=O)O)NC(=O)CNC1=O`, the Adhesion came out at 105%.
For `C[C@H]1NC(=O)[C@H]2CCCN2C(=O)[C@@H](CC(=O)O)NC(=O)[C@H]([C@@H](C)O)NC(=O)[C@@H](CC(=O)O)NC(=O)[C@H](c2ccccc2)NC1=O`, the Adhesion turned out to be 98%.
The same measure, in the same setting: the result for `CC(C)C[C@@H]1NC(=O)[C@@H](C)NC(=O)[C@@H](Cc2ccccc2)NC(=O)[C@@H](CC(=O)O)NC(=O)[C@H]([C@@H](C)O)NC(=O)[C@@H](CC(=O)O)NC1=O` reads 63%; that for `CC(C)C[C@@H]1NC(=O)[C@@H](CC(=O)O)NC(=O)[C@H]2CCCN2C(=O)[C@@H](CCCCN)NC(=O)[C@H]([C@@H](C)O)NC(=O)[C@@H](CC(=O)O)NC1=O`, 102%; that for `CC(C)C[C@@H]1NC(=O)[C@@H](CCCN=C(N)N)NC(=O)[C@H]2CCCN2C(=O)[C@@H](C)NC(=O)[C@H]([C@@H](C)O)NC(=O)[C@@H](CC(=O)O)NC1=O`, 26%.
On the same count and under the same terms, the result for `CC(C)C[C@@H]1NC(=O)[C@@H](CC(=O)O)NC(=O)[C@H]2CCCN2C(=O)[C@@H](Cc2ccccc2)NC(=O)[C@H]([C@@H](C)O)NC(=O)[C@@H](CC(=O)O)NC1=O` reads 100%; that for `CC(C)C[C@@H]1NC(=O)[C@@H](CC(=O)O)NC(=O)[C@@H](Cc2ccccc2)NC(=O)[C@@H](C)NC(=O)[C@H]([C@@H](C)O)NC(=O)[C@@H](CC(=O)O)NC1=O`, 86%.
Same read-out and setting: for `CC(C)C[C@@H]1NC(=O)[C@@H](CCC(=O)O)NC(=O)[C@H]2CCCN2C(=O)[C@@H](C)NC(=O)[C@H]([C@@H](C)O)NC(=O)[C@@H](CC(=O)O)NC1=O` the value was 65%; for `CC(C)C[C@@H]1NC(=O)[C@@H](CC(=O)O)NC(=O)[C@H]2CCCN2C(=O)[C@@H](Cc2ccc(O)cc2)NC(=O)[C@H]([C@@H](C)O)NC(=O)[C@@H](CC(=O)O)NC1=O`, 76%; for `CC[C@H](C)[C@@H]1NC(=O)[C@H](C)NC(=O)[C@@H](C)NC(=O)[C@H]([C@@H](C)O)NC(=O)[C@@H](CC(=O)O)NC1=O`, 137%.
For `C[C@H]1NC(=O)[C@H]2CCCN2C(=O)[C@@H](CC(=O)O)NC(=O)[C@H]([C@@H](C)O)NC(=O)[C@@H](CC(=O)O)NC(=O)[C@@H](c2ccccc2)NC1=O`, the Adhesion turned out to be 114%.
Still for that read-out and setting: for `CC(C)C[C@@H]1NC(=O)[C@@H](Cc2ccccc2)NC(=O)[C@H]2CCCN2C(=O)[C@@H](CCCCN)NC(=O)[C@H]([C@@H](C)O)NC(=O)[C@@H](CC(=O)O)NC1=O` the value was 85%; for `CC(C)C[C@@H]1NC(=O)[C@@H](C)NC(=O)[C@H]2CCCN2C(=O)[C@@H](CC(=O)O)NC(=O)[C@H]([C@@H](C)O)NC(=O)[C@@H](CC(=O)O)NC1=O`, 47%; for `CC(C)C[C@@H]1NC(=O)[C@H]2CCCN2C(=O)[C@H](C)NC(=O)[C@@H](C)NC(=O)[C@H]([C@@H](C)O)NC(=O)[C@@H](CC(=O)O)NC1=O`, 30%.
On the same count and under the same terms, for `C[C@H]1NC(=O)[C@H]2CCCN2C(=O)[C@@H](CC(=O)O)NC(=O)[C@H]([C@@H](C)O)NC(=O)[C@@H](CC(=O)O)NC(=O)[C@H](Cc2ccccc2)NC1=O` the value was 102%.
Same read-out and setting: for `CC(C)C[C@@H]1NC(=O)[C@@H](Cc2ccc(C(=O)c3ccccc3)cc2)NC(=O)[C@H]2CCCN2C(=O)[C@@H](CC(=O)O)NC(=O)[C@H]([C@@H](C)O)NC(=O)[C@@H](CC(=O)O)NC1=O` the value was 10%.
In turn, `CC(C)C[C@@H]1NC(=O)[C@@H](Cc2ccc(O)cc2)NC(=O)[C@H]2CCCN2C(=O)[C@@H](CCCCN)NC(=O)[C@H]([C@@H](C)O)NC(=O)[C@@H](CC(=O)O)NC1=O` showed an Adhesion of 81%.
On the same count and under the same terms, for `CC(C)C[C@@H]1NC(=O)[C@H]2CCCN2C(=O)[C@@H](C)NC(=O)[C@H]([C@@H](C)O)NC(=O)[C@@H](CC(=O)O)NC1=O` the value was 74%.
The molecule `CC(C)C[C@@H]1NC(=O)[C@@H](C)NC(=O)[C@H]2CCCN2C(=O)[C@@H](C)NC(=O)CNC(=O)[C@@H](CC(=O)O)NC1=O` showed an Adhesion of 91%.
Still for that read-out and setting: for `CC(C)C[C@@H]1NC(=O)[C@H](C)NC(=O)[C@H]2CCCN2C(=O)[C@H]([C@@H](C)O)NC(=O)[C@@H](CC(=O)O)NC1=O` the value was 89%; for `CC[C@H](C)[C@H]1NC(=O)[C@H](C)NC(=O)[C@@H](C)NC(=O)[C@H]([C@@H](C)O)NC(=O)[C@@H](CC(=O)O)NC1=O` (stereo in doubt; P6), 63%.
Same read-out and setting: for `CC(C)C[C@@H]1NC(=O)[C@@H]2Cc3ccccc3CN2C(=O)[C@H]2CCCN2C(=O)[C@@H](CC(=O)O)NC(=O)[C@H]([C@@H](C)O)NC(=O)[C@@H](CC(=O)O)NC1=O` the value was 9%.
Regarding `CC(C)C[C@@H]1NC(=O)[C@@H](C)NC(=O)[C@H]2CCCN2C(=O)[C@@H](C)NC(=O)[C@H](C(C)C)NC(=O)[C@@H](CC(=O)O)NC1=O`, the Adhesion came out at 50%.
Same read-out and setting: for `CC(C)[C@@H]1NC(=O)[C@@H](C)NC(=O)[C@H]2CCCN2C(=O)[C@@H](C)NC(=O)[C@H]([C@@H](C)O)NC(=O)[C@@H](CC(=O)O)NC1=O` the value was 97%; for `CC(C)C[C@@H]1NC(=O)[C@@H](C)NC(=O)[C@H]2CCCN2C(=O)[C@@H](C)NC(=O)[C@H](CO)NC(=O)[C@@H](CC(=O)O)NC1=O`, 90%.
The same measure, in the same setting: for `CC(C)C[C@@H]1NC(=O)[C@@H](C)NC(=O)[C@H]2CCCN2C(=O)[C@@H](C)NC(=O)[C@H]([C@@H](C)O)NC(=O)[C@@H](CC(=O)O)NC1=O` the value was 7%.

For another test, the target named is T1, Integrin alpha-4/beta-7 (Homo sapiens). The test is described as follows: Inhibition of alpha4-beta7 lymphoma cell binding to CHO-VCAM-1 cells. It is filed as cell-based.
`NC(=O)C[C@@H]1NC(=O)CNC(=O)[C@@H](Cc2ccccc2)NC(=O)[C@@H](Cc2c[nH]cn2)NC(=O)[C@@H](CCC(=O)O)NC1=O`: the Adhesion was 93%.
